One experiment deals with VCAM1^+ BMECs. It is filed as cell-based, human. The following applies: for co-localization of the cis isomer with anti-VCAM1 antibody: VCAM1^+ BMECs, confocal microscopy.
In the next experiment the target is human VCAM1. Kind of experiment: SPR measurement of peptide-VCAM1 binding. The conditions noted are these: for ∣ΔΔGB∣: ∣ΔGB,trans – ΔGB,cis∣ from SPR values. A digest of the protocol:
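Peptide-functionalised gold sensor chips, with three sensors per ligand and ligand density measured by variable angle spectroscopic ellipsometry. Chip-bound peptide was conditioned to cis or trans isomer, then exposed to human VCAM1 at 0.01–1 mg mL−1 in PBS. KD was determined for each isomer.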
A general note: In SPR one partner is held on a chip, and binding of the other changes the refractive index at the surface.

Take “cycloAZOB[G-VHAKQHRN-K*] (sidechain bridge or staple)”: the “binding to BMECs in trans configuration” value in the experiment on VCAM1^+ BMECs (BMEC labelling, fluorescence microscopy) is given as “negligible binding”. In addition, the “co-localization of the cis isomer with anti-VCAM1 antibody” value in the experiment with VCAM1^+ BMECs is listed as “clear co-localization”. Also, at human VCAM1 (affinity shift between trans and cis isomers, SPR), the “KD,trans/KD,cis” value is ~ 130. For the same substance, the “∣ΔΔGB∣” value with human VCAM1 was 2.93.

Regarding “cycloAZOB[G-VHAKQHRN-K*]-K(Biotin) (sidechain bridge or staple)”, the “co-localization of the cis isomer with anti-VCAM1 antibody” value in the experiment on VCAM1^+ BMECs is “co-localization with anti-VCAM1 antibodies in cis configuration”.

Turning to “cycloAZOB[G-VHNKQHRP-K*] (sidechain bridge or staple)”, the “∣ΔΔGB∣” value in the experiment on human VCAM1 was 1.84.

As for “cycloAZOB[G-VHPKQHRP-K*] (sidechain bridge or staple)”, the “∣ΔΔGB∣” value in the experiment on human VCAM1 worked out at 1.52.

As to “cycloAZOB[G-VHPKQHRS-K*] (sidechain bridge or staple)”, in the experiment on human VCAM1, the “∣ΔΔGB∣” value came to 2.52.

The record behind these values is article PMC7945681 (Journal of materials chemistry. B, 2020).
